Data from ChEMBL document CHEMBL4028904, “Discovery of a Novel Series of Tankyrase Inhibitors by a Hybridization Approach” (J Med Chem, 2017).
≈ marks a conversion by molar mass, not a printed value.

What was measured:
[1] = biological target: cGMP-dependent protein kinase 1 (Homo sapiens) (UniProt Q13976); experiment: Inhibition of PRKG1 (unknown origin) at 10 uM after 60 mins in presence of [gamma-33P]-ATP by microplate scintillation counting
Outline: (§1)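 A panel of 320 wild-type protein kinases was screened with the compound at 10 μM. Activity is reported as percent inhibition.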

[2] = biological target: Poly [ADP-ribose] polymerase 2 (Homo sapiens, UniProt Q9UGN5); experiment: Inhibition of human GST-tagged PARP2 (2 to 583 residues) expressed in baculovirus infected Sf9 cell expression system using NAD+ as substrate after 4 hrs by fluorescence assay
[3] = biological target: Maternal embryonic leucine zipper kinase (Homo sapiens) (UniProt Q14680); experiment: Inhibition of MELK (unknown origin) at 10 uM after 60 mins in presence of [gamma-33P]-ATP by microplate scintillation counting; outline: as §1
[4] = AUC (0 to t) in Beagle dog at 7 mg/kg, po measured up to 24 hrs postdose; type: ADME, organism-based, Canis lupus familiaris; parameters: time < 24 hr, dose 7 mg/kg, route oral; conditions: in vivo
Mus musculus [5] = experiment: Toxicity in immunocompetent BDF1 mouse allografted with mouse P388 cells assessed as animal discomfort at 15 to 30 mg/kg, po administered qd for 10 days measured on day 12 post last dose; type: organism-based; conditions: in vivo, 240 h
[6] = Oral bioavailability in ICR mouse at 5 mg/kg measured up to 24 hrs postdose; type: ADME, organism-based; conditions: in vivo
[7] = Oral bioavailability in Sprague-Dawley rat at 14 mg/kg measured up to 24 hrs postdose; type: ADME, organism-based; conditions: in vivo
[8] = Intrinsic clearance in human hepatocytes assessed per million cells at 3 uM measured up to 120 mins by LC-MS/MS analysis; type: ADME, cell-based, Hepatocyte; conditions: read-out: CLH
COLO 320DM [9] = experiment: Antitumor activity against human COLO320DM cells xenografted in nude Balb/c mouse assessed as tumor growth inhibition at 60 mg/kg, po administered qd for 10 days measured on days 12, 17 and 21 post last dose; type: functional; conditions: 240 h, read-out: TGI
Outline: (§2)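 Tumor-bearing mice were randomized 2 days after inoculation into four groups: vehicle (1% starch, n = 4) and 15, 30 or 60 mg/kg (n = 5 each). Dosing was oral, once daily, for 10 days. Tumor size was measured by caliper on days 12, 17 and 21. Values are tumor volume reduction relative to vehicle-treated controls.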

[10] = Inhibition of CYP1A in human liver microsomes using ethoxyresorufin as substrate after 30 mins by LC-MS/MS analysis; type: ADME
[11] = biological target: Protein mono-ADP-ribosyltransferase PARP15 (Homo sapiens, UniProt Q460N3); experiment: Inhibition of human PARP15 using NAD+ as substrate by fluorescence assay
P388 [12] = experiment: Antitumor activity against mouse P388 cells allografted in immunocompetent BDF1 mouse assessed as tumor growth inhibition at 30 mg/kg, po administered qd for 10 days measured on day 12 post last dose; type: functional; conditions: read-out: TGI
Outline: (§3)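 Immunocompetent BDF1 (DBA2 × C57Bl6j) mice were implanted with p388 cells and randomized after 2 days into vehicle (1% starch, n = 6) and two treatment groups (n = 5 each). Dosing was oral, once daily, for 10 days. Tumor size was measured by caliper at the end. Values are tumor size reduction relative to vehicle control.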

Cytochrome P450 2D6 = Cytochrome P450 2D6 (Homo sapiens, UniProt P10635); experiment: Inhibition of CYP2D6 in human liver microsomes using dextromethorphan as substrate after 30 mins by LC-MS/MS analysis; type: ADME
[13] = Apparent permeability across apical to basolateral side in MDCK cells expressing human MDR1 at 10 uM after 2 hrs by LC/MS/MS analysis; type: ADME, cell-based, Canis lupus familiaris; conditions: dog
[14] = Terminal half life in Beagle dog at 7 mg/kg, po measured up to 24 hrs postdose; type: ADME, organism-based, Canis lupus familiaris; conditions: in vivo, read-out: beta t1/2 (converted)
[15] = Drug excretion in Sprague-Dawley rat feces at 7 mg/kg, iv or 14 mg/kg, po measured up to 24 hrs by LC-MS/MS; type: ADME, organism-based; conditions: in vivo
[16] = biological target: Protein mono-ADP-ribosyltransferase PARP14 (Homo sapiens, UniProt Q460N5); experiment: Inhibition of human PARP14 using NAD+ as substrate by fluorescence assay
Cytochrome P450 2C9 = Cytochrome P450 2C9 (Homo sapiens, UniProt P11712); experiment: Inhibition of CYP2C9 in human liver microsomes using tolbutamide as substrate after 30 mins by LC-MS/MS analysis; type: ADME
Cytochrome P450 2C19 = Cytochrome P450 2C19 (Homo sapiens, UniProt P33261); experiment: Inhibition of CYP2C19 in human liver microsomes using mephenytoin as substrate after 30 mins by LC-MS/MS analysis; type: ADME
[17] = Apparent permeability across basolateral to apical side in MDCK cells expressing human MDR1 at 10 uM after 2 hrs by LC/MS/MS analysis; type: ADME, cell-based, Canis lupus familiaris; conditions: dog
Cytochrome P450 3A4 = Cytochrome P450 3A4 (Homo sapiens, UniProt P08684); experiment: Inhibition of CYP3A4 in human liver microsomes using midazolam as substrate after 30 mins by LC-MS/MS analysis; type: ADME
[18] = biological target: Dual specificity protein kinase CLK2 (Homo sapiens) (UniProt P49760); experiment: Inhibition of CLK2 (unknown origin) at 10 uM after 60 mins in presence of [gamma-33P]-ATP by microplate scintillation counting; outline: as §1
[19] = biological target: Protein mono-ADP-ribosyltransferase PARP12 (Homo sapiens, UniProt Q9H0J9); experiment: Inhibition of human PARP12 using NAD+ as substrate by fluorescence assay
[20] = Oral bioavailability in Beagle dog at 7 mg/kg measured up to 24 hrs postdose; type: ADME, organism-based, Canis lupus familiaris; conditions: in vivo
Canis familiaris = experiment: Clearance in Beagle dog at 7 mg/kg, po measured up to 24 hrs postdose; type: ADME, organism-based, Canis lupus familiaris; conditions: in vivo
[21] = biological target: Protein mono-ADP-ribosyltransferase PARP10 (Homo sapiens, UniProt Q53GL7); experiment: Inhibition of human PARP10 using NAD+ as substrate by fluorescence assay
[22] = Drug excretion in Sprague-Dawley rat urine at 7 mg/kg, iv or 14 mg/kg, po measured up to 24 hrs by LC-MS/MS; type: ADME, organism-based; conditions: in vivo
[23] = Cmax in Beagle dog at 7 mg/kg, po measured up to 24 hrs postdose; type: ADME, organism-based, Canis lupus familiaris; parameters: dose 7 mg/kg, route oral; conditions: in vivo
[24] = Kinetic solubility of the compound in PBS buffer at pH 7.4 at 25 degC after 2 hrs; type: physicochemical; conditions: read-out: Kinetic_solubility
[25] = biological target: Protein mono-ADP-ribosyltransferase PARP3 (Homo sapiens, UniProt Q9Y6F1); experiment: Inhibition of human PARP3 using NAD+ as substrate by fluorescence assay
P388 [26] = experiment: Antitumor activity against mouse P388 cells allografted in immunocompetent BDF1 mouse assessed as tumor growth inhibition at 15 mg/kg, po administered qd for 10 days measured on day 12 post last dose; type: functional; conditions: read-out: TGI; outline: as §3
[27] = AUC (0 to t) in ICR mouse at 5 mg/kg, po measured up to 24 hrs postdose; type: ADME, organism-based; parameters: time < 24 hr, dose 5 mg/kg, route oral; conditions: in vivo
[28] = Terminal half life in ICR mouse at 5 mg/kg, po measured up to 24 hrs postdose; type: ADME, organism-based; conditions: in vivo, read-out: beta t1/2 (converted)
[29] = biological target: Poly [ADP-ribose] polymerase 1 (Homo sapiens, UniProt P09874); experiment: Inhibition of recombinant human PARP1 expressed in Escherichia coli using NAD+ as substrate after 10 mins by fluorescence assay
Mus musculus [30] = experiment: Toxicity in immunodeficient nude Balb/c mouse xenografted with human COLO320DM cells assessed as body weight change at 15 to 60 mg/kg, po administered qd for 10 days measured on days 12, 17 and 21 post last dose; conditions: in vivo, 240 h
Mus musculus [31] = experiment: Clearance in ICR mouse at 5 mg/kg, po measured up to 24 hrs; type: ADME, organism-based; conditions: in vivo
Liver = experiment: Intrinsic clearance in human liver microsomes at 3 uM incubated up to 45 mins in presence of NADPH by LC-MS/MS analysis; type: ADME, microsome; conditions: 0.75 h
[32] = biological target: Protein mono-ADP-ribosyltransferase PARP4 (Homo sapiens, UniProt Q9UKK3); experiment: Inhibition of human PARP4 using NAD+ as substrate by fluorescence assay
Mus musculus [33] = experiment: Toxicity in immunocompetent BDF1 mouse allografted with mouse P388 cells assessed as body weight change at 15 to 30 mg/kg, po administered qd for 10 days measured on day 12 post last dose; type: organism-based; conditions: in vivo, 240 h
[34] = biological target: Protein mono-ADP-ribosyltransferase PARP16 (Homo sapiens, UniProt Q8N5Y8); experiment: Inhibition of human PARP16 using NAD+ as substrate by fluorescence assay
[35] = AUC (0 to t) in Sprague-Dawley rat at 14 mg/kg, po measured up to 24 hrs postdose; type: ADME, organism-based; parameters: time < 24 hr, dose 14 mg/kg, route oral; conditions: in vivo
COLO 320DM [36] = experiment: Antitumor activity against human COLO320DM cells xenografted in nude Balb/c mouse assessed as tumor growth inhibition at 30 mg/kg, po administered qd for 10 days measured on days 12, 17 and 21 post last dose; type: functional; conditions: 240 h, read-out: TGI; outline: as §2
[37] = Cmax in Sprague-Dawley rat at 14 mg/kg, po measured up to 24 hrs postdose; type: ADME, organism-based; parameters: dose 14 mg/kg, route oral; conditions: in vivo
[38] = biological target: Serine/threonine-protein kinase 16 (Homo sapiens) (UniProt O75716); experiment: Inhibition of TSF1 (unknown origin) at 10 uM after 60 mins in presence of [gamma-33P]-ATP by microplate scintillation counting; outline: as §1
[39] = Cmax in ICR mouse at 5 mg/kg, po measured up to 24 hrs postdose; type: ADME, organism-based; parameters: dose 5 mg/kg, route oral; conditions: in vivo
Mus musculus [40] = experiment: Toxicity in immunodeficient nude Balb/c mouse xenografted with human COLO320DM cells assessed as animal discomfort at 15 to 60 mg/kg, po administered qd for 10 days measured on days 12, 17 and 21 post last dose; conditions: in vivo, 240 h
COLO 320DM [41] = experiment: Antitumor activity against human COLO320DM cells xenografted in nude Balb/c mouse assessed as tumor growth inhibition at 15 mg/kg, po administered qd for 10 days measured on days 12, 17 and 21 post last dose; type: functional; conditions: 240 h, read-out: TGI; outline: as §2

Protein mono-ADP-ribosyltransferase PARP12, sequence (Q9H0J9 whole entry): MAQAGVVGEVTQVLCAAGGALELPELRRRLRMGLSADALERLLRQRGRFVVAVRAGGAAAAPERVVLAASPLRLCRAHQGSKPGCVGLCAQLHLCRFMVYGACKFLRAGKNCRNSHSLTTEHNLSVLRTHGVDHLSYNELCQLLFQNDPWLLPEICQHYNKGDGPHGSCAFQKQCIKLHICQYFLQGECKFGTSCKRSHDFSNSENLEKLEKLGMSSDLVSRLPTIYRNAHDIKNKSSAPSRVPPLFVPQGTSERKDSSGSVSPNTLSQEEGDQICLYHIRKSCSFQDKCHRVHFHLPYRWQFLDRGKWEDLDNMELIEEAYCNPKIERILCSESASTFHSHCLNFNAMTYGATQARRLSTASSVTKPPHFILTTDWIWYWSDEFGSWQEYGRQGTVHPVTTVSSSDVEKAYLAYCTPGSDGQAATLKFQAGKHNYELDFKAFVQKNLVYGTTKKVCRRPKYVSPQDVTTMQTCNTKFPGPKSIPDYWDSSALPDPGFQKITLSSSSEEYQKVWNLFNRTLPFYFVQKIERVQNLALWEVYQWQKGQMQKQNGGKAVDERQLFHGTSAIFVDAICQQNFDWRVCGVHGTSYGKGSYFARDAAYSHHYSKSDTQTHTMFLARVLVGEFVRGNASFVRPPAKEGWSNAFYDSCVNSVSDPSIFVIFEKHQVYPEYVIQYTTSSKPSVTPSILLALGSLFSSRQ
Poly [ADP-ribose] polymerase 2, sequence (Q9UGN5 whole entry, the tested form may be a part): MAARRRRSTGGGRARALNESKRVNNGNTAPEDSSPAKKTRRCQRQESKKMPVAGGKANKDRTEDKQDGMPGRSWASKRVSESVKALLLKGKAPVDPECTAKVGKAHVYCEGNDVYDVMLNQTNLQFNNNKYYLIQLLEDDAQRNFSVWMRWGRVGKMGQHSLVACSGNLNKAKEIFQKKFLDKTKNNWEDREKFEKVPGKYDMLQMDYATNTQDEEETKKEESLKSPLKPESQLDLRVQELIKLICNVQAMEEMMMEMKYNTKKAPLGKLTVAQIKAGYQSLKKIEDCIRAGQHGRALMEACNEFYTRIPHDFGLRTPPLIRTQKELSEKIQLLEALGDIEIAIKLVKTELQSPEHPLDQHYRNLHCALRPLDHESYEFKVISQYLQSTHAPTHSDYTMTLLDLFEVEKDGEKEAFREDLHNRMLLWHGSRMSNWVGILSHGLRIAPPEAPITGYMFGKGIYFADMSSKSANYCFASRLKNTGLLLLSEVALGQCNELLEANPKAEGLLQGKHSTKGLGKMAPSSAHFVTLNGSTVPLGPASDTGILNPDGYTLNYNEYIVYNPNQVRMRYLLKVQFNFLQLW
Protein mono-ADP-ribosyltransferase PARP3, sequence (Q9Y6F1 whole entry): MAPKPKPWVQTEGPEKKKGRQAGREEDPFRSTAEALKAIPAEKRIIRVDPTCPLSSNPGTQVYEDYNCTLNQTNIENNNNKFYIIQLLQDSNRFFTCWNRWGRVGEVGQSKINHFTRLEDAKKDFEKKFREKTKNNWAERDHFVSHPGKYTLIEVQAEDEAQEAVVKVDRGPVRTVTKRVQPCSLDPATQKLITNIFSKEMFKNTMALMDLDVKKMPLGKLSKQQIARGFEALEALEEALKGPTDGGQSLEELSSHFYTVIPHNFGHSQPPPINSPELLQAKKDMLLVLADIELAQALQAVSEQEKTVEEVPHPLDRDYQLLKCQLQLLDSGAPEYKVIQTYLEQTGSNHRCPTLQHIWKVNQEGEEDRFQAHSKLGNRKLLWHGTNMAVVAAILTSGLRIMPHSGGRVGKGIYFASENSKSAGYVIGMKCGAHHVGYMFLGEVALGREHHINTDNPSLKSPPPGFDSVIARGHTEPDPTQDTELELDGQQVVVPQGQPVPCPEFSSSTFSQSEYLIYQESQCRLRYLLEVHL
Poly [ADP-ribose] polymerase 1, sequence (P09874 whole entry): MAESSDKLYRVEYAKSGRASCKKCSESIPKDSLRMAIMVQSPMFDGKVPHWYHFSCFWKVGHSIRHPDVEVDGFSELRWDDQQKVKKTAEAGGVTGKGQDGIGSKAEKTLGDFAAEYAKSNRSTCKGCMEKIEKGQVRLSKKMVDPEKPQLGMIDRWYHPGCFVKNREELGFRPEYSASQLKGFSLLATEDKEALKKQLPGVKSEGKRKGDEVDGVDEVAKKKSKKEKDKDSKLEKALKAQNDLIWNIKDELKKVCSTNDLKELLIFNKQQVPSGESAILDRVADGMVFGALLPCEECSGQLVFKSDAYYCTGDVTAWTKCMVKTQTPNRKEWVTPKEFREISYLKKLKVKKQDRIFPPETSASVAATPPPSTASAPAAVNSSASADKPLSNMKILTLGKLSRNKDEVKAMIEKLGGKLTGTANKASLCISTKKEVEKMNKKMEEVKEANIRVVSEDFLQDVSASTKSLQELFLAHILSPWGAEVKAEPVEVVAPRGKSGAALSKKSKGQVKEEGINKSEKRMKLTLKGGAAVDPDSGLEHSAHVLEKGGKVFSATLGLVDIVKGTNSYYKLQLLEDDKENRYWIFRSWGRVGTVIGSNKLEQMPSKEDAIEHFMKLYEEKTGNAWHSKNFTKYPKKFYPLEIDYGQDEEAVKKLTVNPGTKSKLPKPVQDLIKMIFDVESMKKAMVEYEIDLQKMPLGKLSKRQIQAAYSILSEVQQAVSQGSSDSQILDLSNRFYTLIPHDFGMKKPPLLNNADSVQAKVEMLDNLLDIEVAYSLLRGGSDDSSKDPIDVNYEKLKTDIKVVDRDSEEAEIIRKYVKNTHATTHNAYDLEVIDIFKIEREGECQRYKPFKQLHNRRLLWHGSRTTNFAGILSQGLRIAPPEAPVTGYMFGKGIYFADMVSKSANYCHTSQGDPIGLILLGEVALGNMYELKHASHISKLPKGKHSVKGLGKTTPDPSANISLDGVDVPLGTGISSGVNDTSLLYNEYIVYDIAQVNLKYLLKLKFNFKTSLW
Protein mono-ADP-ribosyltransferase PARP4, sequence (Q9UKK3 whole entry): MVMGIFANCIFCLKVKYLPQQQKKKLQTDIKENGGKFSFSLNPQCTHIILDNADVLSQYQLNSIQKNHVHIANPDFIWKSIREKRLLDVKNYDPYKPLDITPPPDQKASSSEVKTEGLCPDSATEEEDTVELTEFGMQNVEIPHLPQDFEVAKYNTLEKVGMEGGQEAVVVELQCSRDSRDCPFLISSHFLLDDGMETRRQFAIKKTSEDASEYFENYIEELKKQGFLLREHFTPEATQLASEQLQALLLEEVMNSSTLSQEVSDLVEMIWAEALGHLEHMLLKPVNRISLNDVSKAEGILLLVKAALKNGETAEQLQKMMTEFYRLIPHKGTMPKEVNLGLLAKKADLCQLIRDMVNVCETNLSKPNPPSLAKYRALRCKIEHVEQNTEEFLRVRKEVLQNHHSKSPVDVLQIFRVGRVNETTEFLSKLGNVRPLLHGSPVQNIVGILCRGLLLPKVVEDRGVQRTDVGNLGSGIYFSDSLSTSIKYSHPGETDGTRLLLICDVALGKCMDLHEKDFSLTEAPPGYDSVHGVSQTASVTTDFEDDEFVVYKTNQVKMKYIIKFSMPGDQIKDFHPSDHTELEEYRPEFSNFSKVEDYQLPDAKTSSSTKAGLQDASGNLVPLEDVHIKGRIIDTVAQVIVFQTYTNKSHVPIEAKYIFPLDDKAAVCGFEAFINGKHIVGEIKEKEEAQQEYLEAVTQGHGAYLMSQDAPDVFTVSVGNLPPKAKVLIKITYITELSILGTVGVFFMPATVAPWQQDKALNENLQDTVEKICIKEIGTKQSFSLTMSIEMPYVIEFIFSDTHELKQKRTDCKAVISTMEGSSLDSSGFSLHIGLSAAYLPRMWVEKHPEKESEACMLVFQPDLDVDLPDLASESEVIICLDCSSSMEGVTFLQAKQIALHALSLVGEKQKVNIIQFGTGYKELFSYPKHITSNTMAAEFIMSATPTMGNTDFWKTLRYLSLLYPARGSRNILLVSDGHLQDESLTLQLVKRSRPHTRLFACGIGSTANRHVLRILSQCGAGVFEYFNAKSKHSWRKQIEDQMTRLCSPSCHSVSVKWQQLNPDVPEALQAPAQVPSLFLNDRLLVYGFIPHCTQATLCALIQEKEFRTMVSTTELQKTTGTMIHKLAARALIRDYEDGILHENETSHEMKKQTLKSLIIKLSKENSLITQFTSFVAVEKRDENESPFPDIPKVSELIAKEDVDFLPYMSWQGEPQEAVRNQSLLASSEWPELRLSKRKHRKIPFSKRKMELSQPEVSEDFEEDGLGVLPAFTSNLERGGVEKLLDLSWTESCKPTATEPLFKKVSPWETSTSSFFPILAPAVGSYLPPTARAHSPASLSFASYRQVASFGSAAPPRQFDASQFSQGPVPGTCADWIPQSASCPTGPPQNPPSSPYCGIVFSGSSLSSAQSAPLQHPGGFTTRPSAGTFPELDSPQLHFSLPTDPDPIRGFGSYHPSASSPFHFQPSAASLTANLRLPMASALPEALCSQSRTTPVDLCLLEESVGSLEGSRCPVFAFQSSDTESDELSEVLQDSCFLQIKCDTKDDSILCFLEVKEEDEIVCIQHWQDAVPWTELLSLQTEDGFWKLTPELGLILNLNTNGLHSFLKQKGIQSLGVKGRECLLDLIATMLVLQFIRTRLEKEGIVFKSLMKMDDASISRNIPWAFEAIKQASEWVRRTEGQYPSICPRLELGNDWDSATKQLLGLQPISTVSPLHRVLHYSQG
Cytochrome P450 2C9, sequence (P11712 whole entry): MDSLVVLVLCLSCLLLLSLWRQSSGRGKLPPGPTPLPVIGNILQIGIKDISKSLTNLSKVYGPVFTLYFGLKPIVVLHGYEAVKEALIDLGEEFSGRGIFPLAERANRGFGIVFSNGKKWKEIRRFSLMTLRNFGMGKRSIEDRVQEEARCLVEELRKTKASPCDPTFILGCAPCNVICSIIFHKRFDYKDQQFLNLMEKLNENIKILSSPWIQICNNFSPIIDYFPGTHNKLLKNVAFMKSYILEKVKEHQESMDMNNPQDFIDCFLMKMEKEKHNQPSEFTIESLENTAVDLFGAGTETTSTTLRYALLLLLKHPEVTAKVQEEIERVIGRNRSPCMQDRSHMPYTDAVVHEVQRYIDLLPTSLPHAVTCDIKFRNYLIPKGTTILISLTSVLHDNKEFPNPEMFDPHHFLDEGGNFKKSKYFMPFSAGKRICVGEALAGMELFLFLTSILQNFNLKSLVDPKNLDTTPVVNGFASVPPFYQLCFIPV

inhibition [1]: 66%
IC50 [2]: > 100 µM
inhibition [3]: 70%
AUC(0-t) at 24 h [4]: 27100 ng·h/mL
bioavailability [6]: 47%
bioavailability [7]: 35%
hepatocyte CLint at 3 µM [8]: 6.44 µL/min/1e6 cells
IC50 [10]: > 25 µM
IC50 [11]: > 10 µM
IC50 (Cytochrome P450 2D6): > 25 µM
Papp [13]: 5.3 ×10⁻⁷ cm/s
half-life [14]: 4.7 h
Drug excretion [15]: Metabolite_Notdetected
IC50 [16]: > 10 µM
IC50 (Cytochrome P450 2C9): 11.9 µM
IC50 (Cytochrome P450 2C19): > 25 µM
Papp [17]: 28.2 ×10⁻⁷ cm/s
IC50 (Cytochrome P450 3A4): 1.3 µM
inhibition [18]: 73%
IC50 [19]: > 10 µM
bioavailability [20]: 91%
clearance (Canis familiaris): 2.33 mL/min/kg
IC50 [21]: > 10 µM
Drug excretion [22]: Metabolite_Notdetected
Cmax [23]: 5850 ng/mL
solubility kinetic at 2 h [24]: 31.2 µM (≈ 14.6 µg/mL)
IC50 [25]: > 100 µM
AUC(0-t) at 24 h [27]: 145 ng·h/mL
half-life [28]: 1.5 h
IC50 [29]: > 100 µM
clearance (Mus musculus [31]): 567 mL/min/kg
CLH (Liver): 14.8 µL/min/mg
IC50 [32]: > 100 µM
IC50 [34]: > 10 µM
AUC(0-t) at 24 h [35]: 2760 ng·h/mL
Cmax [37]: 843 ng/mL
inhibition [38]: 52%
Cmax [39]: 124 ng/mL
SMILES: N#Cc1ccc2c(c1)[nH]c(=O)n2[C@H]1C[C@H](c2nnc(-c3ccncn3)n2-c2ccccc2Cl)C1
Activity (Mus musculus [5]): Non-Toxic
inhibition in vivo at 60 mg/kg (COLO 320DM [9]): 63%
inhibition in vivo at 30 mg/kg (P388 [12]): 57%
inhibition in vivo at 15 mg/kg (P388 [26]): 32%
Activity (Mus musculus [30]): Non-Toxic
Activity (Mus musculus [33]): Non-Toxic
inhibition in vivo at 30 mg/kg (COLO 320DM [36]): 63%
Activity (Mus musculus [40]): Non-Toxic
inhibition in vivo at 15 mg/kg (COLO 320DM [41]): 53%
